Legend:
Heart [1] = experiment: Biodistribution in CD1 mouse heart at 200 to 300 kBq, iv measured at 30 mins by gamma counting analysis; format: ADME, organism-based; settings: in vivo, 0.5 h
How it was run: (§1)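 Female CD-1 mice, 200–300 kBq radiotracer given iv, n = 3 per time point. Animals anaesthetised for blood and urine sampling, then killed by cervical dislocation at 5, 15, 30 or 60 min p.i. Organs removed, weighed and gamma-counted; uptake expressed as % injected dose per g wet tissue.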

Mus musculus [2] = experiment: Biodistribution in CD1 mouse adrenal at 200 to 300 kBq, iv measured at 15 mins by gamma counting analysis; format: ADME, organism-based, Adrenal gland; settings: in vivo, 0.25 h; how it was run: as §1
Urinary bladder [3] = experiment: Biodistribution in CD1 mouse bladder at 200 to 300 kBq, iv measured at 15 mins by gamma counting analysis; format: ADME, organism-based; settings: in vivo, 0.25 h; how it was run: as §1
[4] = Biodistribution in CD1 mouse urine at 200 to 300 kBq, iv measured at 15 mins by gamma counting analysis; format: ADME, organism-based; settings: in vivo, 0.25 h
How it was run: (§2)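 Female CD-1 mice given 200–300 kBq tracer intravenously. Animals anaesthetised for blood and urine sampling, then killed by cervical dislocation at 5, 15, 30 or 60 min (n = 3 per time; n = 7 at 60 min). Organs removed and weighed, activity gamma-counted, expressed as % injected dose per g wet weight. Blocking arm: 10 mg/kg i.p. in 0.9% saline, 10 min before tracer; two-tailed unpaired t test versus control.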

Stomach [5] = experiment: Biodistribution in CD1 mouse stomach at 200 to 300 kBq, iv measured at 15 mins by gamma counting analysis; format: ADME, organism-based; settings: in vivo, 0.25 h
How it was run: (§3)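 Female CD-1 mice received 200–300 kBq [18F]radiotracer intravenously. Blood and urine were sampled under anaesthesia, then mice were killed by cervical dislocation at 5, 15, 30 or 60 min p.i. (n = 3; control at 60 min n = 7). Organs were removed and weighed, activity was gamma-counted, and uptake was expressed as % injected dose per g wet tissue.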

Spleen = experiment: Biodistribution in CD1 mouse spleen at 200 to 300 kBq, iv measured at 5 mins by gamma counting analysis; format: ADME, organism-based; settings: in vivo; how it was run: as §3
Mus musculus [6] = experiment: Biodistribution in CD1 mouse thymus at 200 to 300 kBq, iv measured at 5 mins by gamma counting analysis; format: ADME, organism-based; settings: in vivo; how it was run: as §2
Liver [7] = experiment: Biodistribution in CD1 mouse liver at 200 to 300 kBq, iv measured at 5 mins by gamma counting analysis; format: ADME, organism-based; settings: in vivo; how it was run: as §3
Mus musculus [8] = experiment: Biodistribution in CD1 mouse large intestine at 200 to 300 kBq, iv measured at 5 mins by gamma counting analysis; format: ADME, organism-based; settings: in vivo; how it was run: as §1
Stomach [9] = experiment: Biodistribution in CD1 mouse stomach at 200 to 300 kBq, iv measured at 5 mins by gamma counting analysis; format: ADME, organism-based; settings: in vivo; how it was run: as §3
Blood [10] = experiment: Biodistribution in CD1 mouse blood at 200 to 300 kBq, iv measured at 5 mins by gamma counting analysis; format: ADME, organism-based; settings: in vivo; how it was run: as §1
Femur [11] = experiment: Biodistribution in CD1 mouse femur at 200 to 300 kBq, iv measured at 60 mins by gamma counting analysis in presence of SSR180711; format: ADME, organism-based; settings: in vivo, 1 h
How it was run: (§4)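 Blocking study in female CD-1 mice, n = 7 per blocker, with a matching control group. SSR180711 or NS6740 given at 10 mg kg⁻¹ ip in 0.9% saline 10 min before iv radiotracer (200–300 kBq). Organs taken at 60 min p.i., weighed and gamma-counted; uptake as % ID per g wet weight. Compared with control by two-tailed independent Student's t test.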

Kidney = experiment: Biodistribution in CD1 mouse kidney at 200 to 300 kBq, iv measured at 60 mins by gamma counting analysis in presence of SSR180711; format: ADME, organism-based; settings: in vivo, 1 h; how it was run: as §4
Mus musculus [12] = experiment: Biodistribution in CD1 mouse large intestine at 200 to 300 kBq, iv measured at 60 mins by gamma counting analysis in presence of SSR180711; format: ADME, organism-based; settings: in vivo, 1 h; how it was run: as §4
Liver [13] = experiment: Biodistribution in CD1 mouse liver at 200 to 300 kBq, iv measured at 60 mins by gamma counting analysis in presence of SSR180711; format: ADME, organism-based; settings: in vivo, 1 h
How it was run: (§5)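 Blocking design in female CD-1 mice, n = 7 per group. The blocker was given at 10 mg kg^-1 i.p. in 0.9% saline 10 min before i.v. 200–300 kBq [18F]radiotracer. Mice were killed at 60 min p.i. and organs weighed and gamma-counted as % ID per g wet weight. Blocked groups were compared with controls by two-tailed independent Student's t test.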

Mus musculus [14] = experiment: Biodistribution in CD1 mouse small intestine at 200 to 300 kBq, iv measured at 60 mins by gamma counting analysis in presence of SSR180711; format: ADME, organism-based; settings: in vivo, 1 h; how it was run: as §5
Stomach [15] = experiment: Biodistribution in CD1 mouse stomach at 200 to 300 kBq, iv measured at 60 mins by gamma counting analysis in presence of SSR180711; format: ADME, organism-based; settings: in vivo, 1 h; how it was run: as §5
Heart [16] = experiment: Biodistribution in CD1 mouse heart at 200 to 300 kBq, iv measured at 60 mins by gamma counting analysis in presence of SSR180711; format: ADME, organism-based; settings: in vivo, 1 h; how it was run: as §4
Muscle tissue = experiment: Biodistribution in CD1 mouse muscle at 200 to 300 kBq, iv measured at 60 mins by gamma counting analysis; format: ADME, organism-based; settings: in vivo, 1 h; how it was run: as §3
Zone of skin [17] = experiment: Biodistribution in CD1 mouse skin at 200 to 300 kBq, iv measured at 60 mins by gamma counting analysis; format: ADME, organism-based; settings: in vivo, 1 h; how it was run: as §3
Mus musculus [18] = experiment: Biodistribution in CD1 mouse adrenal at 200 to 300 kBq, iv measured at 60 mins by gamma counting analysis; format: ADME, organism-based, Adrenal gland; settings: in vivo, 1 h; how it was run: as §1
Urinary bladder [19] = experiment: Biodistribution in CD1 mouse bladder at 200 to 300 kBq, iv measured at 60 mins by gamma counting analysis; format: ADME, organism-based; settings: in vivo, 1 h; how it was run: as §1
[20] = Biodistribution in CD1 mouse urine at 200 to 300 kBq, iv measured at 60 mins by gamma counting analysis; format: ADME, organism-based; settings: in vivo, 1 h; how it was run: as §2
Mus musculus [21] = experiment: Biodistribution in CD1 mouse large intestine at 200 to 300 kBq, iv measured at 60 mins by gamma counting analysis; format: ADME, organism-based; settings: in vivo, 1 h; how it was run: as §1
Stomach [22] = experiment: Biodistribution in CD1 mouse stomach at 200 to 300 kBq, iv measured at 60 mins by gamma counting analysis; format: ADME, organism-based; settings: in vivo, 1 h; how it was run: as §3
Brain = experiment: Biodistribution in CD1 mouse brain at 200 to 300 kBq, iv measured at 60 mins by gamma counting analysis; format: ADME, organism-based; settings: in vivo, 1 h; how it was run: as §1
Blood [23] = experiment: Biodistribution in CD1 mouse blood at 200 to 300 kBq, iv measured at 60 mins by gamma counting analysis; format: ADME, organism-based; settings: in vivo, 1 h; how it was run: as §1
Femur [24] = experiment: Biodistribution in CD1 mouse femur at 200 to 300 kBq, iv measured at 30 mins by gamma counting analysis; format: ADME, organism-based; settings: in vivo, 0.5 h; how it was run: as §1
Zone of skin [25] = experiment: Biodistribution in CD1 mouse skin at 200 to 300 kBq, iv measured at 30 mins by gamma counting analysis; format: ADME, organism-based; settings: in vivo, 0.5 h; how it was run: as §3
Urinary bladder [26] = experiment: Biodistribution in CD1 mouse bladder at 200 to 300 kBq, iv measured at 30 mins by gamma counting analysis; format: ADME, organism-based; settings: in vivo, 0.5 h; how it was run: as §1
Liver [27] = experiment: Biodistribution in CD1 mouse liver at 200 to 300 kBq, iv measured at 30 mins by gamma counting analysis; format: ADME, organism-based; settings: in vivo, 0.5 h; how it was run: as §3
Mus musculus [28] = experiment: Biodistribution in CD1 mouse large intestine at 200 to 300 kBq, iv measured at 30 mins by gamma counting analysis; format: ADME, organism-based; settings: in vivo, 0.5 h; how it was run: as §1

## O=C(Oc1ccc(Br)cc1)N1CCN2CCC1CC2 [SSR180711]
Heart [1]
  Drug uptake: 2.41 % ID/g
Mus musculus [2]
  Drug uptake: 5.65 % ID/g
Urinary bladder [3]
  Drug uptake: 2.19 % ID/g
[4]
  Drug uptake: 122 % ID/g
Stomach [5]
  Drug uptake: 5.45 % ID/g
Spleen
  Drug uptake: 4.22 % ID/g
Mus musculus [6]
  Drug uptake: 1.95 % ID/g
Liver [7]
  Drug uptake: 6.29 % ID/g
Mus musculus [8]
  Drug uptake: 1.36 % ID/g
Stomach [9]
  Drug uptake: 3.92 % ID/g
Blood [10]
  Drug uptake: 1.6 % ID/g
Femur [11]
  Drug uptake: 1.43 % ID/g
Kidney
  Drug uptake: 10.5 % ID/g
Mus musculus [12]
  Drug uptake: 5.46 % ID/g
Liver [13]
  Drug uptake: 6.45 % ID/g
Mus musculus [14]
  Drug uptake: 15.9 % ID/g
Stomach [15]
  Drug uptake: 7.76 % ID/g
Heart [16]
  Drug uptake: 1.81 % ID/g
Muscle tissue
  Drug uptake: 1 % ID/g
Zone of skin [17]
  Drug uptake: 1.94 % ID/g
Mus musculus [18]
  Drug uptake: 3.01 % ID/g
Urinary bladder [19]
  Drug uptake: 1.88 % ID/g
[20]
  Drug uptake: 152 % ID/g
Mus musculus [21]
  Drug uptake: 5.02 % ID/g
Stomach [22]
  Drug uptake: 8.13 % ID/g
Brain
  Drug uptake: 0.18 % ID/g
Blood [23]
  Drug uptake: 0.78 % ID/g
Femur [24]
  Drug uptake: 1.48 % ID/g
Zone of skin [25]
  Drug uptake: 1.23 % ID/g
Urinary bladder [26]
  Drug uptake: 2.08 % ID/g
Liver [27]
  Drug uptake: 8.51 % ID/g
Mus musculus [28]
  Drug uptake: 2.7 % ID/g
